Reference: ChEMBL document CHEMBL4346672, “Antimicrobial and KPC/AmpC inhibitory activity of functionalized benzosiloxaboroles” (Eur J Med Chem, 2019)
Converted amounts (≈) assume the structure as drawn.

Key:
Escherichia coli = assay: Inhibition of beta lactamase CMY-2 in Escherichia coli 77 assessed as potentiation of ceftazidime-induced antibacterial activity by measuring diameter of zone inhibition at 0.3 mg incubated for 18 hrs in presence of 30 ug ceftazidime by CLSI disc diffusion method (Rvb=13 mm)
In short: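 AmpC combination disc test on Mueller-Hinton agar, following EUCAST guidance and Yagi et al. Inhibition zones were compared between a CAZ-30 disc and a ceftazidime disc plus agent or PBA, each at 0.3 mg per disc. Plates were incubated at 35 °C for 18 h. A zone difference of at least 5 mm was counted as inhibition.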

Acinetobacter baumannii = assay: Inhibition of beta lactamase OXA-24 in Acinetobacter baumannii 181 assessed as potentiation of meropenem-induced antibacterial activity by measuring meropenem MIC at 16 mg/L incubated for 18 hrs by broth dilution method (reference value: […] mg/L)
Enterococcus faecium = assay: Bactericidal activity against Enterococcus faecium ATCC 6057 measured after 18 hrs by CLSI broth dilution method; format: functional; conditions: ATCC 6057, 18 h
In short: (§1)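 Strains stored at -80 °C and subcultured twice on tryptic soy agar before testing. Compounds dissolved in DMSO. […] MBC then determined per CLSI recommendations.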

Burkholderia cepacia = assay: Bactericidal activity against Burkholderia cepacia ATCC 25416 measured after 18 hrs by CLSI broth dilution method; format: functional; conditions: ATCC 25416, 18 h; in short: as §1
[1] = system: Bordetella bronchiseptica; assay: Bactericidal activity against Bordetella bronchiseptica ATCC 4617 measured after 18 hrs by CLSI broth dilution method; format: functional; conditions: ATCC 4617, 18 h; in short: as §1

C[Si]1(C)OB(O)c2ccc(F)c(F)c21
inhibition zone (IZ) (Escherichia coli): 22 mm | MIC (Acinetobacter baumannii): > 64 µg/mL

C[Si]1(C)OB(O)c2ccc(C(F)(F)F)cc21
MBC (Enterococcus faecium): 50 µg/mL (≈ 203 µM)

C[Si]1(C)OB(O)c2cc3c(c(F)c21)COB3O
inhibition zone (IZ) (Escherichia coli): 20 mm | MIC (Acinetobacter baumannii): > 64 µg/mL

C[Si]1(C)OB(O)c2ccc(B(O)O)cc21
MBC (Enterococcus faecium): 400 µg/mL (≈ 1800 µM) | inhibition zone (IZ) (Escherichia coli): 22 mm | MIC (Acinetobacter baumannii): > 64 µg/mL

C[Si]1(C)OB(O)c2c(F)c(F)c(F)c(F)c21
inhibition zone (IZ) (Escherichia coli): 22 mm | MIC (Acinetobacter baumannii): > 64 µg/mL

C[Si]1(C)OB(O)c2c(F)c3c(c(F)c21)B(O)OC3
MBC (Burkholderia cepacia): 100 µg/mL (≈ 371 µM) | MBC [1]: 400 µg/mL (≈ 1480 µM) | inhibition zone (IZ) (Escherichia coli): 20 mm | MIC (Acinetobacter baumannii): > 64 µg/mL
